# Data as given in ChEMBL document CHEMBL5058577, “EUbOPEN Chemogenomics Library 2 (Multiplex)” (2022).
# Test system: Fibroblast
# Experiment: Multiplex assay against human fibroblast
# Type: toxicity, cell-based
# Summary of the method: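 At seeding, live cells were stained with Hoechst33342, BioTracker Green Microtubule Cytoskeleton Dye, MitoTracker Red and Annexin V Alexa Fluor 680. After compound addition they were imaged on a CQ1 microscope at 37°C and 5% CO2, and CellPathfinder machine-learning gating sorted them into Hoechst high-intensity objects or normal cells, with normal cells further split into healthy, pyknosed or fragmented nuclei and pyknosed cells into mitotic or apoptotic. Tubulin, mitochondrial-mass and membrane-permeability phenotypes are given as per cents of cells with healthy nuclei.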
# [1] = 12 h, 1 µM, compound concentration 1 uM, replicate 1
# [2] = 12 h, 1 µM, compound concentration 1 uM, replicate 2
# [3] = 12 h, 10 µM, compound concentration 10 uM, replicate 1
# [4] = 12 h, 10 µM, compound concentration 10 uM, replicate 2
# [5] = 24 h, 1 µM, compound concentration 1 uM, replicate 1
# [6] = 24 h, 1 µM, compound concentration 1 uM, replicate 2
# [7] = 24 h, 10 µM, compound concentration 10 uM, replicate 1
# [8] = 24 h, 10 µM, compound concentration 10 uM, replicate 2
# [9] = 48 h, 1 µM, compound concentration 1 uM, replicate 1
# [10] = 48 h, 1 µM, compound concentration 1 uM, replicate 2
# [11] = 48 h, 10 µM, compound concentration 10 uM, replicate 1
# [12] = 48 h, 10 µM, compound concentration 10 uM, replicate 2
smiles,measurement,setting,value
CN1CCN2c3ncccc3Cc3ccccc3C2C1 (stereo not given) [MIRTAZAPINE],Population Apoptotic (%),[1],44%
same,Population Fragmented Nuclei (%),[1],10%
same,Population Healthy Nuclei (%),[1],77%
same,Population Hoechst High Intensity Objects (%),[1],3%
same,Population Membrane Permeable-Phenotype (%),[1],0%
same,Population Mitochondria Different-Phenotype (%),[1],6%
same,Population Mitotic Cells (%),[1],56%
same,Population Normal (%),[1],96%
same,Population Pyknosed Nuclei (%),[1],12%
same,Population Tubulin-Different-Phenotype (%),[1],24%
same,Total Cell Count,[1],213
same,Population Apoptotic (%),[2],33%
same,Population Fragmented Nuclei (%),[2],24%
same,Population Healthy Nuclei (%),[2],47%
same,Population Membrane Permeable-Phenotype (%),[2],4%
same,Population Mitochondria Different-Phenotype (%),[2],5%
same,Population Mitotic Cells (%),[2],66%
same,Population Pyknosed Nuclei (%),[2],27%
same,Population Tubulin-Different-Phenotype (%),[2],45%
same,Total Cell Count,[2],156
same,Population Apoptotic (%),[3],44%
same,Population Fragmented Nuclei (%),[3],19%
same,Population Healthy Nuclei (%),[3],69%
same,Population Hoechst High Intensity Objects (%),[3],1%
same,Population Membrane Permeable-Phenotype (%),[3],0%
same,Population Mitochondria Different-Phenotype (%),[3],8%
same,Population Mitotic Cells (%),[3],55%
same,Population Normal (%),[3],98%
same,Population Pyknosed Nuclei (%),[3],10%
same,Population Tubulin-Different-Phenotype (%),[3],30%
same,Total Cell Count,[3],168
same,Population Apoptotic (%),[4],28%
same,Population Fragmented Nuclei (%),[4],27%
same,Population Healthy Nuclei (%),[4],40%
same,Population Hoechst High Intensity Objects (%),[4],6%
same,Population Membrane Permeable-Phenotype (%),[4],16%
same,Population Mitochondria Different-Phenotype (%),[4],7%
same,Population Mitotic Cells (%),[4],71%
same,Population Normal (%),[4],93%
same,Population Pyknosed Nuclei (%),[4],32%
same,Population Tubulin-Different-Phenotype (%),[4],60%
same,Total Cell Count,[4],140
same,Population Apoptotic (%),[5],47%
same,Population Fragmented Nuclei (%),[5],7%
same,Population Healthy Nuclei (%),[5],82%
same,Population Hoechst High Intensity Objects (%),[5],5%
same,Population Membrane Permeable-Phenotype (%),[5],0%
same,Population Mitochondria Different-Phenotype (%),[5],5%
same,Population Mitotic Cells (%),[5],52%
same,Population Normal (%),[5],94%
same,Population Pyknosed Nuclei (%),[5],10%
same,Population Tubulin-Different-Phenotype (%),[5],31%
same,Total Cell Count,[5],201
same,Population Apoptotic (%),[6],48%
same,Population Fragmented Nuclei (%),[6],26%
same,Population Healthy Nuclei (%),[6],50%
same,Population Hoechst High Intensity Objects (%),[6],0%
same,Population Membrane Permeable-Phenotype (%),[6],10%
same,Population Mitochondria Different-Phenotype (%),[6],10%
same,Population Mitotic Cells (%),[6],51%
same,Population Normal (%),[6],99%
same,Population Pyknosed Nuclei (%),[6],23%
same,Population Tubulin-Different-Phenotype (%),[6],36%
same,Total Cell Count,[6],153
same,Population Apoptotic (%),[7],50%
same,Population Fragmented Nuclei (%),[7],19%
same,Population Healthy Nuclei (%),[7],72%
same,Population Hoechst High Intensity Objects (%),[7],4%
same,Population Membrane Permeable-Phenotype (%),[7],0%
same,Population Mitochondria Different-Phenotype (%),[7],9%
same,Population Mitotic Cells (%),[7],50%
same,Population Normal (%),[7],95%
same,Population Pyknosed Nuclei (%),[7],7%
same,Population Tubulin-Different-Phenotype (%),[7],30%
same,Total Cell Count,[7],186
same,Population Apoptotic (%),[8],46%
same,Population Fragmented Nuclei (%),[8],29%
same,Population Healthy Nuclei (%),[8],46%
same,Population Hoechst High Intensity Objects (%),[8],5%
same,Population Membrane Permeable-Phenotype (%),[8],15%
same,Population Mitochondria Different-Phenotype (%),[8],1%
same,Population Mitotic Cells (%),[8],53%
same,Population Normal (%),[8],94%
same,Population Pyknosed Nuclei (%),[8],23%
same,Population Tubulin-Different-Phenotype (%),[8],68%
same,Total Cell Count,[8],136
same,Population Apoptotic (%),[9],60%
same,Population Fragmented Nuclei (%),[9],15%
same,Population Healthy Nuclei (%),[9],73%
same,Population Hoechst High Intensity Objects (%),[9],7%
same,Population Membrane Permeable-Phenotype (%),[9],0%
same,Population Mitochondria Different-Phenotype (%),[9],4%
same,Population Mitotic Cells (%),[9],39%
same,Population Normal (%),[9],92%
same,Population Pyknosed Nuclei (%),[9],11%
same,Population Tubulin-Different-Phenotype (%),[9],31%
same,Total Cell Count,[9],213
same,Population Apoptotic (%),[10],50%
same,Population Fragmented Nuclei (%),[10],36%
same,Population Healthy Nuclei (%),[10],45%
same,Population Hoechst High Intensity Objects (%),[10],2%
same,Population Membrane Permeable-Phenotype (%),[10],11%
same,Population Mitochondria Different-Phenotype (%),[10],12%
same,Population Mitotic Cells (%),[10],50%
same,Population Normal (%),[10],97%
same,Population Pyknosed Nuclei (%),[10],17%
same,Population Tubulin-Different-Phenotype (%),[10],56%
same,Total Cell Count,[10],161
same,Population Apoptotic (%),[11],66%
same,Population Fragmented Nuclei (%),[11],17%
same,Population Healthy Nuclei (%),[11],73%
same,Population Hoechst High Intensity Objects (%),[11],5%
same,Population Membrane Permeable-Phenotype (%),[11],0%
same,Population Mitochondria Different-Phenotype (%),[11],9%
same,Population Mitotic Cells (%),[11],33%
same,Population Normal (%),[11],94%
same,Population Pyknosed Nuclei (%),[11],9%
same,Population Tubulin-Different-Phenotype (%),[11],36%
same,Total Cell Count,[11],176
same,Population Apoptotic (%),[12],33%
same,Population Fragmented Nuclei (%),[12],46%
same,Population Healthy Nuclei (%),[12],41%
same,Population Hoechst High Intensity Objects (%),[12],2%
same,Population Membrane Permeable-Phenotype (%),[12],8%
same,Population Mitochondria Different-Phenotype (%),[12],2%
same,Population Mitotic Cells (%),[12],66%
same,Population Normal (%),[12],97%
same,Population Pyknosed Nuclei (%),[12],12%
same,Population Tubulin-Different-Phenotype (%),[12],60%
same,Total Cell Count,[12],120
